Legend:
Canis familiaris = species: Canis familiaris; assay: Effect on methemoglobin formation in canine venous blood containing heparin; assay type: functional, Canis lupus familiaris
[1] = molecular target: Arachidonate 5-lipoxygenase (Homo sapiens); assay: Inhibitory activity of LTB4 production in human PMN
[2] = molecular target: T1, Polyunsaturated fatty acid 5-lipoxygenase (Rattus norvegicus, UniProt P12527); assay: Tested for its inhibitory activity against arachidonic acid in rat 5-lipoxygenase.
T1 sequence (P12527 whole entry): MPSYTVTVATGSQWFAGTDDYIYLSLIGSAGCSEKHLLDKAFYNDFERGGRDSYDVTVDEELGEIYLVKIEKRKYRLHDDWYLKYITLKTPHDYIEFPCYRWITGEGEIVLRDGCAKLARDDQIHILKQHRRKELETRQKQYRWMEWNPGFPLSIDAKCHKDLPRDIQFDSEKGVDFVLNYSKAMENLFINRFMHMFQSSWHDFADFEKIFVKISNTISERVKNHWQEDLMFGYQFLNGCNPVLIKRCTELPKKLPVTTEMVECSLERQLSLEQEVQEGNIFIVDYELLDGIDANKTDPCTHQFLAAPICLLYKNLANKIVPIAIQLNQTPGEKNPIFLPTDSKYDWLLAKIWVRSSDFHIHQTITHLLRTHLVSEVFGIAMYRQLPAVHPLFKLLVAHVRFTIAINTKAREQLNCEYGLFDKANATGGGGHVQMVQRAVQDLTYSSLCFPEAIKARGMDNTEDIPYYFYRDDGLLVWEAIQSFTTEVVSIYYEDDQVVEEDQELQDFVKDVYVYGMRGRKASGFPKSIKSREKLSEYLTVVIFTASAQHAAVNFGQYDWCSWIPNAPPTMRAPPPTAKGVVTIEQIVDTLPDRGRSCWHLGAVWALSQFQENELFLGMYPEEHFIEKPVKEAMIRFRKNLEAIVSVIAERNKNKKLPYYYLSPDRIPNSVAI
Method in brief: (§1)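 10000g supernatant from rat PMN leukocytes incubated 10 min with [14C]arachidonic acid. 5-Lipoxygenase activity taken as percentage conversion to 5-HETE plus 5,12-diHETEs.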

[3] = Measure of AUCpo/AUCiv x 100% of the parent compound before (free) and after (total) beta-glucuronidase treatment; total 10%; assay type: ADME, organism-based; conditions: in vivo, po; read-out: Bioavailabiility
[4] = Peak concentration of drug in rat plasma after oral dosing at 20 mg/kg. Concentration of parent compound was measured before (free) and after (total) beta-glucuronidase treatment; total 3.0 uM; assay type: ADME, organism-based; design: dose 20 mg/kg, route oral; conditions: read-out: Plasma level
Rattus norvegicus [5] = species: Rattus norvegicus; assay: Percentage inhibition against antigen induced dyspnea in hyperactive inbred rat at a dose of […]; assay type: functional
[6] = Measure of AUCpo/AUCiv x 100% of the parent compound before (free) and after (total) beta-glucuronidase treatment; total 27%; assay type: ADME, organism-based; conditions: in vivo, po; read-out: Bioavailabiility
[7] = Peak concentration of drug in rat plasma after oral dosing at 20 mg/kg. Concentration of parent compound was measured before (free) and after (total) beta-glucuronidase treatment; total 3.1 uM; assay type: ADME, organism-based; design: dose 20 mg/kg, route oral; conditions: read-out: Plasma level
Rattus norvegicus [8] = assay: Effective dose against antigen induced dyspnea in hyperactive inbred rat at a dose of 0.5 mg/kg; assay type: functional
Method in brief: (§2)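 Inbred hyperreactive rats, six per group, dosed po 2 h before aerosol ovalbumin challenge, with drug suspension or vehicle (0.4% Methocel/0.5% Tween 80, 10 mL/kg). Methysergide 3 mg/kg iv given 5 min before antigen. Dyspnea duration recorded by pneumotachograph. % inhibition of duration is relative to vehicle controls. Student's t test used; ED50 from linear regression.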

Rattus norvegicus [9] = assay: Percentage inhibition against antigen induced dyspnea in hyperactive inbred rat at a dose of 0.05 mg/kg; assay type: functional; method in brief: as §2
[10] = molecular target: T1, Polyunsaturated fatty acid 5-lipoxygenase; assay: The compound was tested for its inhibitory activity against arachidonic acid in rat 5-lipoxygenase; method in brief: as §1
[11] = Measure of AUCpo/AUCiv x 100% of the parent compound before (free) and after (total) beta-glucuronidase treatment; total 76%; assay type: ADME, organism-based; conditions: in vivo, po; read-out: Bioavailabiility
[12] = Peak concentration of drug in rat plasma after oral dosing at 20 mg/kg. Concentration of parent compound was measured before (free) and after (total) beta-glucuronidase treatment; total 3.8 uM; assay type: ADME, organism-based; design: dose 20 mg/kg, route oral; conditions: read-out: Plasma level
Rattus norvegicus [13] = species: Rattus norvegicus; assay: Effective dose against antigen induced dyspnea in hyperactive inbred rat at a dose of […]; assay type: functional
Rattus norvegicus [14] = assay: Percentage inhibition against antigen induced dyspnea in hyperactive inbred rat at a dose of 0.5 mg/kg; assay type: functional; conditions: for inhibition in vivo at 0.5 mg/kg: Rattus norvegicus; method in brief: as §2
[15] = Measure of AUCpo/AUCiv x 100% of the parent compound before (free) and after (total) beta-glucuronidase treatment; total 72%; assay type: ADME, organism-based; conditions: in vivo, po; read-out: Bioavailabiility
[16] = Peak concentration of drug in rat plasma after oral dosing at 20 mg/kg. Concentration of parent compound was measured before (free) and after (total) beta-glucuronidase treatment; total 2.2 uM; assay type: ADME, organism-based; design: dose 20 mg/kg, route oral; conditions: read-out: Plasma level
Rattus norvegicus [17] = assay: Peak concentration of drug in rat plasma after oral dosing at 20 mg/kg. Concentration of parent compound was measured before (free) and after (total) beta-glucuronidase treatment; total 0.7 uM; assay type: functional, organism-based; design: dose 20 mg/kg
[18] = Measure of AUCpo/AUCiv x 100% of the parent compound before (free) and after (total) beta-glucuronidase treatment; total 4%; assay type: ADME, organism-based; conditions: in vivo, po; read-out: Bioavailabiility
[19] = Peak concentration of drug in rat plasma after oral dosing at 20 mg/kg. Concentration of parent compound was measured before (free) and after (total) beta-glucuronidase treatment; total 3.4 uM; assay type: ADME, organism-based; design: dose 20 mg/kg, route oral; conditions: read-out: Plasma level

| Structure (SMILES) | Formation (Canis familiaris) | IC50 [1] | IC50 [2] | also measured |
| --- | --- | --- | --- | --- |
| Oc1ccc2c(c1)CC(CCc1ccccc1)O2 (stereo not drawn) | 40% | 275 nM |  |  |
| O=C(O)c1ccc(OCCCc2cc3c(cc2O)CC(CCc2ccccc2)O3)cc1 (stereo not drawn) | 3% | 356 nM | 44 nM |  |
| CCCc1cc(Cl)c2c(c1O)C(C)C(Cc1ccc(OC)cc1)O2 (stereo not drawn) |  | 235 nM |  |  |
| CCCc1cc2c(cc1O)C(C)(C)C(CCc1ccc(S(C)(=O)=O)cc1)O2 (stereo not drawn) |  | 176 nM |  |  |
| Oc1cc2c(cc1CCCSc1ccncc1)OC(CCc1ccccc1)C2 (stereo not drawn) | 6% | 14 nM | 8 nM | bioavailability [3]: 11%; Cmax [4]: 1000 nM; inhibition in vivo at […] (Rattus norvegicus [5]; dose 1.5 mg/kg): 51% |
| Oc1cc2c(cc1CCCOc1ccccc1)OC(CCc1ccc(Cl)cc1)C2 (stereo not drawn) | 2.8% | 41 nM | 51 nM | bioavailability [6]: 6%; Cmax [7]: 300 nM; ED50 (Rattus norvegicus [8]): 0.07 mg/kg; inhibition in vivo at 0.05 mg/kg (Rattus norvegicus [9]): 56%; inhibition in vivo at […] (Rattus norvegicus [5]; dose 0.15 mg/kg): 66% |
| C=CCc1cc2c(cc1O)C(C)(C)C(Cc1ccc(OC)cc1)O2 (stereo not drawn) | 1% | 49 nM | 164 nM | inhibition in vivo at […] (Rattus norvegicus [5]; dose 1.5 mg/kg): 68% |
| CC1(C)c2cc(O)c(CCCOc3ccccc3)cc2OC1CCc1ccccc1 (stereo not drawn) | 6% | 38 nM | 40 nM | inhibition in vivo at […] (Rattus norvegicus [5]; dose 1.5 mg/kg): 48% |
| CS(=O)(=O)c1ccc(Cc2cc3c(cc2O)CC(CCc2ccccc2)O3)cc1 (stereo not drawn) |  | 190 nM |  |  |
| CCCc1cc2c(cc1O)C(C)C(Cc1ccc(OC)cc1)O2 (stereo not drawn) | 6% | 18 nM |  | IC50 [10]: 35 nM |
| COc1ccc(CC2Oc3ccc(O)cc3C2C)cc1 (stereo not drawn) | 6% | 107 nM |  |  |
| CC1(C)c2cc(O)c(CCCOc3ccccc3)cc2OC1CCc1ccc(Cl)cc1 (stereo not drawn) |  | 472 nM |  |  |
| Oc1cc2c(cc1Cc1ccccc1)OC(CCc1ccccc1)C2 (stereo not drawn) | 6% | 18 nM | 48 nM | bioavailability [11]: 44%; Cmax [12]: 1600 nM; ED50 at […] (Rattus norvegicus [13]): 0.3 mg/kg; inhibition in vivo at 0.05 mg/kg (Rattus norvegicus [9]): 44%; inhibition in vivo at 0.5 mg/kg (Rattus norvegicus [14]): 53%; inhibition in vivo at […] (Rattus norvegicus [5]; dose 0.15 mg/kg): 44% |
| CCCc1c(OCCCc2cc3c(cc2O)CC(CCc2ccccc2)O3)ccc(C(C)=O)c1O (stereo not drawn) | 3% | 9 nM | 53 nM | Inhibition (Rattus norvegicus [14]; 0.5 mg/kg): 50%; inhibition in vivo at 0.5 mg/kg (Rattus norvegicus [14]): 50% |
| C=CCc1c(O)ccc2c1CC(CCc1ccccc1)O2 (stereo not drawn) | 18% | 38 nM | 25 nM |  |
| CCCc1cc2c(cc1O)C(C)(C)C(CCc1ccc(SC)cc1)O2 (stereo not drawn) |  | 28 nM | 92 nM |  |
| CCCc1cc2c(cc1O)C(C)(C)C(CCSc1ccccn1)O2 (stereo not drawn) |  | 75 nM | 44 nM |  |
| CCCc1c(O)c(CCCOc2ccc(C3N=NN=N3)cc2)cc2c1CC(CCc1ccccc1)O2 (stereo not drawn) | 2% | 107 nM | 45 nM | bioavailability [15]: 12%; Cmax [16]: 1600 nM; ED50 at […] (Rattus norvegicus [13]): 0.03 mg/kg; inhibition in vivo at 0.05 mg/kg (Rattus norvegicus [9]): 52%; inhibition in vivo at 0.5 mg/kg (Rattus norvegicus [14]): 64%; inhibition in vivo at […] (Rattus norvegicus [5]; dose 0.15 mg/kg): 61% |
| Oc1cc2c(cc1CCCOc1ccccc1)OCC2 |  | 57 nM |  |  |
| Oc1cc2c(cc1CCCOc1ccc(C3N=NN=N3)cc1)OC(CCc1ccccc1)C2 (stereo not drawn) |  | 201 nM |  |  |
| Oc1cc2c(cc1CCCSc1nc3ccccc3s1)OC(CCc1ccccc1)C2 (stereo not drawn) | 1% | 22 nM | 45 nM |  |
| CCCc1c(O)c(CCCOc2ccccc2)cc2c1CC(CCc1ccccc1)O2 (stereo not drawn) | 2% | 52 nM |  | IC50 [10]: 127 nM |
| C=CCc1cc2c(cc1O)C(C)(C)C(CCc1ccc(OC)cc1)O2 (stereo not drawn) | 2% | 47 nM | 52 nM | Plasma level (Rattus norvegicus [17]): 0 µM; inhibition in vivo at […] (Rattus norvegicus [5]; dose 1.5 mg/kg): 50% |
| COc1nc2c(SCCCc3cc4c(cc3O)CC(CCc3ccccc3)O4)cccc2cc1C(=O)O (stereo not drawn) | 1% | 37 nM | 50 nM | bioavailability [18]: 3%; Cmax [19]: 1000 nM; ED50 at […] (Rattus norvegicus [13]): < 0.05 mg/kg; inhibition in vivo at 0.05 mg/kg (Rattus norvegicus [9]): 55%; inhibition in vivo at 0.5 mg/kg (Rattus norvegicus [14]): 69%; inhibition in vivo at […] (Rattus norvegicus [5]; dose 0.15 mg/kg): 72% |
| C=CCc1cc2c(cc1O)CC(CCc1ccccc1)O2 (stereo not drawn) | 52% | 10 nM | 17 nM | inhibition in vivo at 0.5 mg/kg (Rattus norvegicus [14]): 65%; inhibition in vivo at […] (Rattus norvegicus [5]; dose 1.5 mg/kg): 50% |

Reference: ChEMBL document CHEMBL1125428, “Development of 2,3-dihydro-6-(3-phenoxypropyl)-2-(2-phenylethyl)-5-benzofuranol (L-670,630) as a potent and orally active inhibitor of 5-lipoxygenase” (J Med Chem, 1992)
